Screens deposited in PubChem by Sanford-Burnham Center for Chemical Genomics.
SENP1 FRET inh: human SENP1 catalytic domain inhibitors, primary screen, biochemical, FRET, uHTS; inhibition, % at 10 µM; actives 0.21% (n = 360,000); recombinant SENP1 catalytic domain, CyPet-SUMO1-YPet FRET cleavage; AID 624204, 2012;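 active = inhibition at least 30% at 10 µM, raw YFP signal under a set limit, fluorescence ratio 0.5 to 1.5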;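 also: 0% = enzyme with DMSO and 100% = no enzyme wells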
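Assay system – human recombinant His6-tagged SENP1 catalytic domain enzyme · Input – SENP1 enzyme, 20 pM final · Buffer or medium – Tris pH 8 buffer plus EDTA, NaCl, BME, BSA, NP40, catalase · Schedule – 50 min reaction at room temperature · Technique – FRET read of cyan and yellow fluorescence · Control set – no-enzyme wells low, DMSO-plus-enzyme wells high control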
NR3A LBD binder: binders of NR3A ligand-binding domain, primary screen, biophysical, differential scanning fluorimetry, uHTS. Glutamate receptor ionotropic, NMDA 3A (GRIN3A) ligand-binding domain. NR3A LBD differential scanning fluorimetry, Tm shift; 0% = protein alone, 100% = glycine-bound protein. Tm shift relative to glycine control, % at 25 µM. actives 2.5% (n = 340,000). AID 1259313, 2017;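 active = melting temperature shift of at least 10% of the positive control shift, at one fixed dose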
MPTP inh: mitochondrial permeability transition pore inhibitors, primary screen, biochemical, isolated mouse mitochondria, absorbance. actives 1.4% (n = 360,000). Ca2+ swelling absorbance, 30 min. inhibition, % at 10 µM. AID 602449, 2012;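 active = inhibition of 50% or more, scaled per plate between neutral and stimulator controls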;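 also: 0% = DMSO wells given calcium and 100% = 1 mM EGTA wells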
EBI2 antag: EBI2 receptor antagonists, beta-arrestin recruitment, primary screen, cell-based, luminescence, 7a,25-OHC stimulation, uHTS | G-protein coupled receptor 183 (Homo sapiens), P32249 | 7a,25-OHC stimulated | inhibition, % at 5 µM | actives 0.81% (n = 360,000) | AID 651636, 2012; in the data active = inhibition above about 38%;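 also: enzyme fragment complementation signal reports receptor beta-arrestin coupling in cells; 0% = agonist plus DMSO wells and 100% = wells without agonist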
Target sequence (P32249 whole entry, looked up, the tested form may be a part): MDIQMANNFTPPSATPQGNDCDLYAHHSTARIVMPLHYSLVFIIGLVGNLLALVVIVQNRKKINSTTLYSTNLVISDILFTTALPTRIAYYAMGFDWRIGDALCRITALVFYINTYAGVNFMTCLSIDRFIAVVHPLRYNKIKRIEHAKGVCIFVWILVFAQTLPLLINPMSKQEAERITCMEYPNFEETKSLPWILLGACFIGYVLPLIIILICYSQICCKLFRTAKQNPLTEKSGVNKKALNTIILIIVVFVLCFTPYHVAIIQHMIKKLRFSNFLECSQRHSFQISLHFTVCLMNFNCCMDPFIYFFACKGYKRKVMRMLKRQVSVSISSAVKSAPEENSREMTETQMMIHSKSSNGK
An asterisk follows results filed as active. Rows were chosen to be rich in hits. Some 4.4% of all compounds tested hit in one or more screens of this group.

What do the screens show for `CC(C)(C)C1CCc2c(sc(NC(=O)c3ccco3)c2C(N)=O)C1` (stereo unspecified)?
SENP1 FRET inh: -3; NR3A LBD binder: -2; MPTP inh: 13; EBI2 antag: -10

What do the screens show for `CCN(CC)C(=O)c1ncn(C)c1C(=O)N(CC)CC`?
SENP1 FRET inh: 1; NR3A LBD binder: 0; MPTP inh: 0; EBI2 antag: -6

How did N#C/C(=C\c1ccc(N2CCCCC2)c([N+](=O)[O-])c1)c1nn(-c2ccccc2)c(N)c1C#N do in these assays?
SENP1 FRET inh: -2; NR3A LBD binder: -3; MPTP inh: 0; EBI2 antag: 9

What do the screens show for `CCOC(=O)C1CCN(C(=O)C(C)Oc2ccc(C(=O)c3ccccc3)cc2)CC1` (stereo unspecified)?
SENP1 FRET inh: 2; NR3A LBD binder: 0; MPTP inh: 0; EBI2 antag: -4

How did O=C(OCC(=O)C12CC3CC(CC(C3)C1)C2)c1ccc(O)cc1O do in these assays?
SENP1 FRET inh: -1; NR3A LBD binder: 29*; MPTP inh: 0; EBI2 antag: -2

Results for COc1ccc(C)cc1S(=O)(=O)N(CC(=O)Nc1cccc([N+](=O)[O-])c1)c1ccc(C)c(C)c1 ?
SENP1 FRET inh: 3; NR3A LBD binder: 33*; MPTP inh: 10; EBI2 antag: 15

Results for Oc1ccc(-c2cnc3ccccc3n2)cc1 ?
SENP1 FRET inh: -2; NR3A LBD binder: 37*; MPTP inh: 0; EBI2 antag: -15

How did COc1ccc(CCNC(=O)CSc2nc(O)c(C(C)C)c(=O)[nH]2)cc1OC do in these assays?
SENP1 FRET inh: -1; NR3A LBD binder: 0; MPTP inh: 2; EBI2 antag: -6

How did Cc1ccc(NC(=S)N/N=C/c2ccc([N+](=O)[O-])s2)cc1 do in these assays?
SENP1 FRET inh: 0; NR3A LBD binder: 23*; MPTP inh: 21; EBI2 antag: 50*

What do the screens show for `C[C@@H]1CN([C@@H](C)CO)C(=O)c2cc(NC(=O)C3CC3)ccc2O[C@@H]1CN(C)Cc1ccc(Cl)c(Cl)c1`?
SENP1 FRET inh: -2; NR3A LBD binder: -7; MPTP inh: 1; EBI2 antag: 6

What do the screens show for `CCCCN1C(=O)C(=O)N(CC(=O)Nc2cc(Cl)ccc2OC)C1=O`?
SENP1 FRET inh: 1; NR3A LBD binder: -2; MPTP inh: 0; EBI2 antag: -25

What do the screens show for `Cc1cccc(C(=O)Nc2ccc(NC(=O)c3cccc(C)c3)cc2)c1`?
SENP1 FRET inh: 0; MPTP inh: 1; EBI2 antag: 2

Results for CCOc1ccccc1/C=C/c1nc2ccccc2[nH]c1=O ?
SENP1 FRET inh: -25; NR3A LBD binder: 2; MPTP inh: 1; EBI2 antag: 3

How did CCc1ccc(NC(=O)C(C)OC(=O)c2cc(=O)[nH]c3ccc(S(=O)(=O)Nc4ccc(F)cc4)cc23)cc1 (stereo unspecified) do in these assays?
SENP1 FRET inh: 3; NR3A LBD binder: 13*; MPTP inh: 4; EBI2 antag: 12

How did CC(/C=N/NC(=O)COc1ccccc1C)=N\NC(=O)COc1ccccc1C do in these assays?
SENP1 FRET inh: 1; NR3A LBD binder: 12*; MPTP inh: 2; EBI2 antag: -3

How did CN(C)CCNC(=O)C(=O)c1c(-c2ccccc2)cc2ccccn12 do in these assays?
SENP1 FRET inh: -1; NR3A LBD binder: 242*; MPTP inh: 0; EBI2 antag: 3

Results for Cc1ccc(CNC(=O)c2nc3nc(C)cc(C)n3n2)cc1 ?
SENP1 FRET inh: -1; NR3A LBD binder: 0; MPTP inh: -1; EBI2 antag: 0

How did CCCCN1C(=O)NC(NC(=O)c2ccco2)(C(F)(F)F)C1=O (stereo unspecified) do in these assays?
SENP1 FRET inh: 0; NR3A LBD binder: -1; MPTP inh: 2; EBI2 antag: -7

Results for COc1ccc(/C=C/c2nc(-c3ccccc3O)n(-c3ccccc3)n2)cc1 ?
SENP1 FRET inh: 1; NR3A LBD binder: -22; MPTP inh: 4; EBI2 antag: 20

What do the screens show for `CCCOC(=O)c1ccc(Oc2cn[nH]c2-c2ccc(OCC)cc2O)cc1`?
SENP1 FRET inh: 0; NR3A LBD binder: 16*; MPTP inh: 2; EBI2 antag: -4
